≈ marks a conversion by molar mass, not a printed value.
Experiments:
Staphylococcus aureus [1] = experiment: Antibacterial activity against methicillin-resistant Staphylococcus aureus EMRSA-15 after 20 hrs by broth microdilution method; format: functional; details: EMRSA-15, 20 h
Summary of the method: (§1)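 Broth microdilution in Tryptic Soy Broth; growth read as OD600 after 20 h. MIC taken as the lowest drug concentration giving OD600 below 0.1. Run in triplicate.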

Enterococcus faecalis [2] = experiment: Antibacterial activity against vancomycin-resistant Enterococcus faecalis NCTC 12201 after 20 hrs by broth microdilution method; format: functional; details: NCTC 12201, 20 h; summary of the method: as §1
[3] = Stabilization of FAM/TAMRA-labeled AT-rich DNA duplex (unknown origin) assessed as change in melting temperature at 1 uM by FRET-based assay
Summary of the method: (§2)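 FRET melting of a FAM/TAMRA-labelled AT-rich oligonucleotide, 400 nM working solution in 50 mM potassium, 50 mM cacodylate, pH 7.4. DNA was annealed at 85 °C for 6 min, then held at 25 °C for 5 h, and mixed 1:1 with sample. Fluorescence was read every 0.5 °C from 30 to 100 °C, with a 30 s hold per step. ΔTm is measured against the blank, in triplicate.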

[4] = Stabilization of FAM/TAMRA-labeled AT-rich DNA duplex (unknown origin) assessed as change in melting temperature at 5 uM by FRET-based assay; summary of the method: as §2
Klebsiella pneumoniae [5] = experiment: Antibacterial activity against Klebsiella pneumoniae M6 after 20 hrs by broth microdilution method; format: functional; details: M6, 20 h
Summary of the method: (§3)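 Broth microdilution in Tryptic Soy Broth, done in triplicate. Growth was read as OD600 after 20 h. MIC is the lowest drug concentration giving OD600 below 0.1.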

Klebsiella pneumoniae [6] = experiment: Antibacterial activity against Klebsiella pneumoniae M6 after 20 hrs in the presence of Pa-beta-N and magnesium ions by broth microdilution method; format: functional; details: M6, 20 h; summary of the method: as §3
Acinetobacter baumannii [7] = experiment: Antibacterial activity against Acinetobacter baumannii ATCC 17978 after 20 hrs by broth microdilution method; format: functional; details: ATCC 17978, 20 h; summary of the method: as §3
Klebsiella pneumoniae [8] = experiment: Antibacterial activity against Klebsiella pneumoniae M6 after 20 hrs in the presence of PMBN by broth microdilution method; format: functional; details: M6, 20 h; summary of the method: as §3
Acinetobacter baumannii [9] = experiment: Antibacterial activity against Acinetobacter baumannii AYE after 20 hrs in the presence of Pa-beta-N and magnesium ions by broth microdilution method; format: functional; summary of the method: as §3
Pseudomonas aeruginosa [10] = experiment: Antibacterial activity against Pseudomonas aeruginosa PAO1 after 20 hrs by broth microdilution method; format: functional; details: PAO1, 20 h; summary of the method: as §3
Pseudomonas aeruginosa [11] = experiment: Antibacterial activity against Pseudomonas aeruginosa PAO1 after 20 hrs in the presence of PMBN by broth microdilution method; format: functional; details: PAO1, 20 h; summary of the method: as §3
Acinetobacter baumannii [12] = experiment: Antibacterial activity against Acinetobacter baumannii AYE after 20 hrs by broth microdilution method; format: functional; summary of the method: as §3
Klebsiella pneumoniae [13] = experiment: Antibacterial activity against Klebsiella pneumoniae NCTC 13368 after 20 hrs in the presence of PMBN by broth microdilution method; format: functional; details: NCTC 13368, 20 h; summary of the method: as §3
Klebsiella pneumoniae [14] = experiment: Antibacterial activity against Klebsiella pneumoniae NCTC 13368 after 20 hrs in the presence of Pa-beta-N and magnesium ions by broth microdilution method; format: functional; details: NCTC 13368, 20 h; summary of the method: as §3
Pseudomonas aeruginosa [15] = experiment: Antibacterial activity against Pseudomonas aeruginosa PAO1 after 20 hrs in the presence of Pa-beta-N and magnesium ions by broth microdilution method; format: functional; details: PAO1, 20 h; summary of the method: as §3
Acinetobacter baumannii [16] = experiment: Antibacterial activity against Acinetobacter baumannii ATCC 17978 after 20 hrs in the presence of PMBN by broth microdilution method; format: functional; details: ATCC 17978, 20 h; summary of the method: as §3
Klebsiella pneumoniae [17] = experiment: Antibacterial activity against Klebsiella pneumoniae NCTC 13368 after 20 hrs by broth microdilution method; format: functional; details: NCTC 13368, 20 h; summary of the method: as §3
Acinetobacter baumannii [18] = experiment: Antibacterial activity against Acinetobacter baumannii AYE after 20 hrs in the presence of PMBN by broth microdilution method; format: functional; summary of the method: as §3
Staphylococcus aureus [19] = experiment: Antibacterial activity against methicillin-sensitive Staphylococcus aureus ATCC 9144 after 20 hrs by broth microdilution method; format: functional; details: ATCC 9144, 20 h; summary of the method: as §3
Staphylococcus aureus [20] = experiment: Antibacterial activity against methicillin-resistant Staphylococcus aureus MRSA252 after 20 hrs by broth microdilution method; format: functional; details: MRSA252, 20 h; summary of the method: as §1
Pseudomonas aeruginosa [21] = experiment: Antibacterial activity against Pseudomonas aeruginosa NCTC 13437 after 20 hrs in the presence of Pa-beta-N and magnesium ions by broth microdilution method; format: functional; details: NCTC 13437, 20 h; summary of the method: as §3
Enterococcus faecium = experiment: Antibacterial activity against vancomycin-resistant Enterococcus faecium NCTC 12204 after 20 hrs by broth microdilution method; format: functional; details: NCTC 12204, 20 h; summary of the method: as §1
[22] = Cytotoxicity against human HeLa cells assessed as cell viability at 25 uM after 24 hrs by MTT assay; format: cell-based; details: read-out: Activity
Summary of the method: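 HeLa cells, 10000 per well, were grown at 37 °C in 5% CO2 and allowed to settle for 24 h. Compound was then added in triplicate for 24 h of continuous exposure. Viability was read by MTT colorimetry, with absorbance at 570 nm.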

Pseudomonas aeruginosa [23] = experiment: Antibacterial activity against Pseudomonas aeruginosa NCTC 13437 after 20 hrs by broth microdilution method; format: functional; details: NCTC 13437, 20 h; summary of the method: as §3
Pseudomonas aeruginosa [24] = experiment: Antibacterial activity against Pseudomonas aeruginosa NCTC 13437 after 20 hrs in the presence of PMBN by broth microdilution method; format: functional; details: NCTC 13437, 20 h; summary of the method: as §3
Enterococcus faecalis [25] = experiment: Antibacterial activity against vancomycin-sensitive Enterococcus faecalis NCTC 775 after 20 hrs by broth microdilution method; format: functional; details: NCTC 775, 20 h; summary of the method: as §3
Acinetobacter baumannii [26] = experiment: Antibacterial activity against Acinetobacter baumannii ATCC 17978 after 20 hrs in the presence of Pa-beta-N and magnesium ions by broth microdilution method; format: functional; details: ATCC 17978, 20 h; summary of the method: as §3

Cc1nc2cc(C(=O)NCCCN(C)C)ccc2n1-c1ccc(-c2cccc(N)c2)cn1
MIC (Staphylococcus aureus [1]): > 128 µg/mL
MIC (Enterococcus faecalis [2]): > 128 µg/mL

Cc1nc2ccc(C(=O)Nc3cccc(-c4ccc(-n5c(C)nc6cc(C(=O)NCCCN7CCCC7)ccc65)nc4)c3)cc2[nH]1
MIC (Staphylococcus aureus [1]): > 128 µg/mL
MIC (Enterococcus faecalis [2]): > 128 µg/mL

Cc1nc2cc(C(=O)NCCCN(C)C)ccc2n1-c1ccc(-c2cccc(NC(=O)c3ccccc3)c2)cn1
MIC (Staphylococcus aureus [1]): > 128 µg/mL
MIC (Enterococcus faecalis [2]): > 128 µg/mL

Cn1cc(NC(=O)c2cc(NC(=O)CN=C(N)N)cn2C)cc1C(=O)NCCC(=N)N [NETROPSIN]
deltaTm [3]: 16.5 °C
deltaTm [4]: 22.2 °C

Cc1nc2cc(C(=O)NCCCN(C)C)ccc2n1-c1ccc(Br)cn1
MIC (Staphylococcus aureus [1]): > 128 µg/mL
MIC (Enterococcus faecalis [2]): > 128 µg/mL

CCN(CC)CCCNC(=O)c1ccc2c(c1)nc(C)n2-c1ccc(-c2cccc(NC(=O)c3ccc4nc(C)[nH]c4c3)c2)cn1
MIC (Staphylococcus aureus [1]): > 128 µg/mL
MIC (Enterococcus faecalis [2]): > 128 µg/mL

Cc1nc2ccc(C(=O)Nc3cccc(-c4ccc(-n5c(C)nc6cc(C(=O)NCCCN7CCN(C)CC7)ccc65)nc4)c3)cc2[nH]1
MIC (Klebsiella pneumoniae [5]): > 32 µg/mL
MIC (Klebsiella pneumoniae [6]): > 32 µg/mL
MIC (Acinetobacter baumannii [7]): > 32 µg/mL
MIC (Klebsiella pneumoniae [8]): > 32 µg/mL
MIC (Acinetobacter baumannii [9]): > 32 µg/mL
MIC (Staphylococcus aureus [1]): > 128 µg/mL
MIC (Pseudomonas aeruginosa [10]): > 32 µg/mL
MIC (Pseudomonas aeruginosa [11]): > 32 µg/mL
MIC (Acinetobacter baumannii [12]): > 32 µg/mL
MIC (Klebsiella pneumoniae [13]): > 32 µg/mL
MIC (Klebsiella pneumoniae [14]): > 32 µg/mL
MIC (Enterococcus faecalis [2]): 64 µg/mL (≈ 99.7 µM)
MIC (Pseudomonas aeruginosa [15]): > 32 µg/mL
MIC (Acinetobacter baumannii [16]): > 32 µg/mL
MIC (Klebsiella pneumoniae [17]): > 32 µg/mL
MIC (Acinetobacter baumannii [18]): > 32 µg/mL
MIC (Staphylococcus aureus [19]): 16 µg/mL (≈ 24.9 µM)
MIC (Staphylococcus aureus [20]): > 32 µg/mL
MIC (Pseudomonas aeruginosa [21]): > 32 µg/mL
MIC (Enterococcus faecium): > 128 µg/mL
viability at 24 h, 25 µM [22]: > 98%
MIC (Pseudomonas aeruginosa [23]): > 32 µg/mL
MIC (Pseudomonas aeruginosa [24]): > 32 µg/mL
MIC (Enterococcus faecalis [25]): > 128 µg/mL
MIC (Acinetobacter baumannii [26]): > 32 µg/mL

COC(=O)c1ccc2c(c1)nc(C)n2-c1ccc(-c2cccc(NC(=O)c3ccc4nc(C)[nH]c4c3)c2)cn1
MIC (Staphylococcus aureus [1]): > 32 µg/mL
MIC (Enterococcus faecalis [2]): > 32 µg/mL

Cc1nc2cc(C(=O)NCCCN(C)C)ccc2n1-c1ccc(-c2cccc(NC(=O)c3ccc4nc(CCCN(C)C)[nH]c4c3)c2)cn1
MIC (Staphylococcus aureus [1]): > 128 µg/mL
MIC (Enterococcus faecalis [2]): 32 to 64 µg/mL (≈ 48.6 to 97.3 µM)
MIC (Staphylococcus aureus [19]): > 128 µg/mL
MIC (Staphylococcus aureus [20]): > 128 µg/mL
MIC (Enterococcus faecium): 64 µg/mL (≈ 97.3 µM)
viability at 24 h, 25 µM [22]: 39%
MIC (Enterococcus faecalis [25]): > 128 µg/mL

CN[C@H](CC(C)C)C(=O)N[C@H]1C(=O)N[C@@H](CC(N)=O)C(=O)N[C@H]2C(=O)N[C@H]3C(=O)N[C@H](C(=O)N[C@H](C(=O)O)c4cc(O)cc(O)c4-c4cc3ccc4O)[C@H](O)c3ccc(c(Cl)c3)Oc3cc2cc(c3O[C@@H]2O[C@H](CO)[C@@H](O)[C@H](O)[C@H]2O[C@H]2C[C@](C)(N)[C@H](O)[C@H](C)O2)Oc2ccc(cc2Cl)[C@H]1O [VANCOMYCIN]
MIC (Enterococcus faecalis [2]): > 128 µg/mL
MIC (Enterococcus faecium): > 128 µg/mL
MIC (Enterococcus faecalis [25]): 1 µg/mL (≈ 0.69 µM)

COC(=O)c1ccc2c(c1)nc(C)n2-c1ccc(-c2cccc(NC(=O)c3ccc4nc(CCCN(C)C)[nH]c4c3)c2)cn1
MIC (Staphylococcus aureus [1]): > 128 µg/mL
MIC (Enterococcus faecalis [2]): > 128 µg/mL

Cc1nc2ccc(-c3cccc(-c4ccc(-n5c(C)nc6cc(C(=O)NCCCN(C)C)ccc65)nc4)c3)cc2[nH]1
MIC (Staphylococcus aureus [1]): > 128 µg/mL
MIC (Enterococcus faecalis [2]): 64 µg/mL (≈ 118 µM)
MIC (Staphylococcus aureus [19]): > 128 µg/mL
MIC (Staphylococcus aureus [20]): > 128 µg/mL
MIC (Enterococcus faecium): 64 µg/mL (≈ 118 µM)
viability at 24 h, 25 µM [22]: 62%
MIC (Enterococcus faecalis [25]): 64 µg/mL (≈ 118 µM)

CC1(C)S[C@@H]2[C@H](NC(=O)[C@H](N)c3ccc(O)cc3)C(=O)N2[C@H]1C(=O)O [AMOXICILLIN]
MIC (Staphylococcus aureus [1]): 128 µg/mL (≈ 350 µM)
MIC (Enterococcus faecalis [2]): 0.5 µg/mL (≈ 1.37 µM)
MIC (Staphylococcus aureus [19]): 1 µg/mL (≈ 2.74 µM)
MIC (Staphylococcus aureus [20]): > 128 µg/mL
MIC (Enterococcus faecium): 16 µg/mL (≈ 43.8 µM)
MIC (Enterococcus faecalis [25]): 0.5 µg/mL (≈ 1.37 µM)

Cc1nc2ccc(C(=O)Nc3cccc(-c4ccc(-n5c(C)nc6cc(C(=O)NCCCN7CCOCC7)ccc65)nc4)c3)cc2[nH]1
MIC (Staphylococcus aureus [1]): > 128 µg/mL
MIC (Enterococcus faecalis [2]): > 128 µg/mL

Reference: ChEMBL document CHEMBL4011643, “Triaryl Benzimidazoles as a New Class of Antibacterial Agents against Resistant Pathogenic Microorganisms” (J Med Chem, 2017)
